In brackets after ≈: the same amount, converted by molar mass.
Legend:
[1] = Bioavailability in the portal circulation after 10 minutes was determined after intraduodenal dose of 10 mg/kg in rat by renin inhibition assay; assay type: ADME, organism-based; details: plasma (portal circulation), read-out: Plasma level
Method in brief: (§1)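 Screening model in anesthetized rats given 10 mg/kg intraduodenally. Formulation was ethanol stock with 110 mol % HCl, diluted with aqueous hydroxypropyl methylcellulose to 25% ethanol. Systemic and portal blood drawn at 10 and 30 min in the same animals. Drug level (ng/mL) measured by HPLC or renin inhibition assay. Mean ± SEM, n = 3 unless noted.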

[2] = Peak concentration was determined in systemic circulation after intraduodenal dose of 10 mg/kg in monkey, determined by renin inhibition assay; assay type: ADME, organism-based; parameters: dose 10 mg/kg, route intraduodenal; details: simiiformes, in vivo, read-out: Activity
Method in brief: (§2)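 Anesthetized, salt-depleted cynomolgus monkeys dosed intraduodenally at 10 mg/kg in HCl salt/ethanol–hydroxypropyl methylcellulose vehicle (25% ethanol). Systemic and portal plasma drug levels measured by renin inhibition assay. AUC in ng h/mL. Bioavailability compared against an iv dose of 0.3 mg/kg or 1.0 mg/kg, the latter taken from earlier work. Mean ± SEM.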

[3] = Peak concentration was determined in portal circulation after intraduodenal dose of 10 mg/kg in monkey; assay type: ADME, organism-based; parameters: dose 10 mg/kg, route intraduodenal; details: simiiformes, in vivo, read-out: Activity; method in brief: as §2
[4] = Integrated area under the plasma drug level-time curve was determined in systemic circulation after intraduodenal dose of 10 mg/kg in monkey determined by renin inhibition assay; assay type: ADME, organism-based; parameters: dose 10 mg/kg, route intraduodenal; details: simiiformes; method in brief: as §2
[5] = Integrated area under the plasma drug level-time curve was determined in portal circulation after intraduodenal dose of 10 mg/kg in monkey; assay type: ADME, organism-based; parameters: dose 10 mg/kg, route intraduodenal; details: simiiformes; method in brief: as §2
[6] = In vitro inhibitory concentration against monkey plasma renin at pH 7.4
[7] = Bioavailability in the portal circulation after 30 minutes was determined after intraduodenal dose of 10 mg/kg in rat by renin inhibition assay; assay type: ADME, organism-based; details: plasma (portal circulation), read-out: Plasma level; method in brief: as §1
[8] = Bioavailability was determined after intraduodenal dose of 10 mg/kg in ferret, determined by renin inhibition assay; assay type: ADME, organism-based, Mustela putorius furo; details: in vivo, read-out: Bioavailabiility
Method in brief: (§3)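 Intraduodenal 10 mg/kg to anesthetized rats or ferrets. Compound dissolved in ethanol with 110 mol % HCl, then diluted in aqueous hydroxypropyl methylcellulose to 25% ethanol (10 mg/mL). Plasma sampled id rat 15, 30, 60, 120 min; id ferret 5, 15, 30, 60, 120, 180 min. Drug measured by renin inhibition assay or HPLC. AUC in ng h/mL. Bioavailability is relative to iv 1.0 mg/kg (rat) or 0.3 mg/kg (ferret).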

[9] = Bioavailability was determined after intraduodenal dose of 10 mg/kg in monkey (compared to 0.3 mg/kg intravenous dose), determined by renin inhibition assay; assay type: ADME, organism-based; details: simiiformes, in vivo, read-out: Bioavailabiility; method in brief: as §2
[10] = Partition coefficient in the octanol/water phase at pH 7.4; assay type: physicochemical
Method in brief: (§4)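 log P measured by octanol/water partition at pH 7.4.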

[11] = Bioavailability was determined after intraduodenal dose of 10 mg/kg in rat, determined by renin inhibition assay; assay type: ADME, organism-based; details: in vivo, read-out: Bioavailabiility; method in brief: as §3
[12] = Bioavailability in the systemic circulation after 10 minutes was determined after intraduodenal dose of 10 mg/kg in rat by renin inhibition assay; assay type: ADME, organism-based; details: plasma (systemic circulation), read-out: Plasma level; method in brief: as §1
[13] = Hypotension peak is percentage change from predose baseline pressure observed after intraduodenal dose of 10 mg/kg in monkey; assay type: ADME, organism-based; parameters: dose 10 mg/kg, route intraduodenal; details: simiiformes, in vivo, other
Method in brief: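 Anesthetized, salt-depleted cynomolgus monkeys given 10 mg/kg intraduodenally. Mean arterial pressure followed for up to 5 h. Peak fall expressed as % change from predose baseline. Difference from baseline significant if P < 0.05. Mean ± SEM.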

[14] = target: Renin (Canis lupus familiaris); test: In vitro inhibitory concentration against dog plasma renin at pH 7.4
Renin [15] = target: T1, Renin (Homo sapiens, UniProt P00797); test: In vitro inhibitory concentration against human plasma renin at pH 7.4; assay type: cell-free
T1 sequence (P00797 whole entry): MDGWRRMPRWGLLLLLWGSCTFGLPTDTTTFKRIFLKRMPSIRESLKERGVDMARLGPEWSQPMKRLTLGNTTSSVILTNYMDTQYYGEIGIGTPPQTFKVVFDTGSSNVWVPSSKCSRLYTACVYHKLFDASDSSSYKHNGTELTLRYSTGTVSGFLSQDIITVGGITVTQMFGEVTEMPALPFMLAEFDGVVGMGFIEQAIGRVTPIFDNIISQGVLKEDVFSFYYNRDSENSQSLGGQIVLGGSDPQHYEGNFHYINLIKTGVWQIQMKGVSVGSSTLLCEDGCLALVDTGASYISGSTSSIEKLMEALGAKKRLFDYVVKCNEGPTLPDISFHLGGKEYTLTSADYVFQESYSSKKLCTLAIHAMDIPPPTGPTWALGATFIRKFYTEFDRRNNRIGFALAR

[16] = Bioavailability in the systemic circulation after 30 minutes was determined after intraduodenal dose of 10 mg/kg in rat by renin inhibition assay; assay type: ADME, organism-based; details: plasma (systemic circulation), read-out: Plasma level; method in brief: as §1
Renin [17] = target: T2, Renin (Rattus norvegicus, UniProt P08424); test: In vitro inhibitory concentration against rat plasma renin at pH 7.4; assay type: cell-free
T2 sequence (P08424 whole entry): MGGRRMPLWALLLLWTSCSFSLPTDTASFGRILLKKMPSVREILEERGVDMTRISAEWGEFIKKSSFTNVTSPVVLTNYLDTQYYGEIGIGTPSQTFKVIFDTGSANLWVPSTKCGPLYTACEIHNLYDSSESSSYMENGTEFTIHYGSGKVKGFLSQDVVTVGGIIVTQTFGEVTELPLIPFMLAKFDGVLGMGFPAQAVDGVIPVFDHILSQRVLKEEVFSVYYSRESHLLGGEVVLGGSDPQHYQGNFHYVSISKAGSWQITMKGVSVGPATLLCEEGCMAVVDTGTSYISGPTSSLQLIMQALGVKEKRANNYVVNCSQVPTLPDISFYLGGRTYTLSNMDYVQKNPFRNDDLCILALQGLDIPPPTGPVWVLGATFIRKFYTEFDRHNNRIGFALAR

[18] = Solubility at pH 7.4; assay type: physicochemical; details: buffer
[19] = Peak concentration was determined in systemic circulation after intraduodenal dose of 10 mg/kg in rat, determined by renin inhibition assay; assay type: ADME, organism-based; parameters: dose 10 mg/kg, route intraduodenal; details: in vivo, read-out: Activity; method in brief: as §3
[20] = Integrated area under the plasma drug level-time curve was determined in systemic circulation after intraduodenal dose of 10 mg/kg in ferret, determined by renin inhibition assay; assay type: ADME, organism-based, Mustela putorius furo; parameters: dose 10 mg/kg, route intraduodenal; method in brief: as §3
[21] = Integrated area under the plasma drug level-time curve was determined in systemic circulation after intraduodenal dose of 10 mg/kg in rat, determined by renin inhibition assay; assay type: ADME, organism-based; parameters: dose 10 mg/kg, route intraduodenal; method in brief: as §3
[22] = Peak concentration was determined in systemic circulation after intraduodenal dose of 10 mg/kg in ferret, determined by renin inhibition assay; assay type: ADME, organism-based, Mustela putorius furo; parameters: dose 10 mg/kg, route intraduodenal; details: in vivo, read-out: Activity; method in brief: as §3
[23] = Bioavailability was determined after intraduodenal dose of 10 mg/kg in monkey (compared to 1 mg/kg intravenous dose); assay type: ADME, organism-based; details: simiiformes, in vivo, read-out: Bioavailabiility; method in brief: as §2
[24] = Bioavailability in the systemic circulation after 10 minutes was determined after intraduodenal dose of 15 mg/kg in rat by renin inhibition assay; assay type: ADME, organism-based; details: plasma (systemic circulation), read-out: Plasma level
[25] = Peak concentration was determined in systemic circulation after intraduodenal dose of 10 mg/kg in rat; assay type: ADME, organism-based; parameters: dose 10 mg/kg, route intraduodenal; details: in vivo, read-out: Activity; method in brief: as §3
[26] = Peak concentration was determined in systemic circulation after intraduodenal dose of 10 mg/kg in ferret; assay type: ADME, organism-based, Mustela putorius furo; parameters: dose 10 mg/kg, route intraduodenal; details: in vivo, read-out: Activity; method in brief: as §3
[27] = Bioavailability in rat (dose 10 mg/kg i.d.); assay type: ADME, organism-based; details: in vivo; method in brief: as §3
[28] = Peak concentration was determined in systemic circulation after intraduodenal dose of 10 mg/kg in monkey; assay type: ADME, organism-based; parameters: dose 10 mg/kg, route intraduodenal; details: simiiformes, in vivo, read-out: Activity; method in brief: as §2
[29] = Bioavailability in ferret (dose 10 mg/kg i.d.); assay type: ADME, organism-based, Mustela putorius furo; details: in vivo; method in brief: as §3
[30] = Integrated area under the plasma drug level-time curve was determined in systemic circulation after intraduodenal dose of 10 mg/kg in monkey; assay type: ADME, organism-based; parameters: dose 10 mg/kg, route intraduodenal; details: simiiformes; method in brief: as §2
[31] = Integrated area under the plasma drug level-time curve was determined in systemic circulation after intraduodenal dose of 10 mg/kg in ferret; assay type: ADME, organism-based, Mustela putorius furo; parameters: dose 10 mg/kg, route intraduodenal; method in brief: as §3
[32] = Integrated area under the plasma drug level-time curve was determined in systemic circulation after intraduodenal dose of 10 mg/kg in rat; assay type: ADME, organism-based; parameters: dose 10 mg/kg, route intraduodenal; method in brief: as §3
[33] = Bioavailability in the systemic circulation after 30 minutes was determined after intraduodenal dose of 10 mg/kg in rat by HPLC method; assay type: ADME, organism-based; details: plasma (systemic circulation), read-out: Plasma level; method in brief: as §1
[34] = Bioavailability in the portal circulation after 10 minutes was determined after intraduodenal dose of 10 mg/kg in rat by HPLC method; assay type: ADME, organism-based; details: plasma (portal circulation), read-out: Plasma level; method in brief: as §1
[35] = Partition coefficient in octanol/water phase at pH 7.4; assay type: physicochemical; method in brief: as §4
[36] = Bioavailability in the systemic circulation after 10 minutes was determined after intraduodenal dose of 10 mg/kg in rat by HPLC method; assay type: ADME, organism-based; details: plasma (systemic circulation), read-out: Plasma level; method in brief: as §1
[37] = Bioavailability in the portal circulation after 30 minutes was determined after intraduodenal dose of 10 mg/kg in rat by HPLC method; assay type: ADME, organism-based; details: plasma (portal circulation), read-out: Plasma level; method in brief: as §1
Renin [38] = target: T1, Renin; test: Inhibitory concentration against human plasma renin at pH 7.4; assay type: cell-free
[39] = Bioavailability was determined after intraduodenal dose of 10 mg/kg in monkey (compared to 0.3 mg/kg intravenous dose); assay type: ADME, organism-based; details: simiiformes, in vivo, read-out: Bioavailabiility; method in brief: as §2

## CC(C)C[C@H](O)[C@H](O)[C@H](CC1CCCCC1)NC(=O)[C@H](Cc1cscn1)NC(=O)[C@@H](CC(=O)N(C)CCc1ccccn1)Cc1ccccc1
[1]
  concentration at 10 min: 550 ng/mL
[2]
  Cmax: 70 ng/mL
[3]
  Cmax: 1200 ng/mL
[4]
  AUC: 260 ng·h/mL
[5]
  AUC: 3400 ng·h/mL
[6]
  IC50: 0.76 nM
[7]
  concentration at 0.5 h: 560 ng/mL
[8]
  bioavailability: 68%
[9]
  bioavailability: 3.1%
[10]
  logD: 4.22
[11]
  bioavailability: 27%
[12]
  concentration at 10 min: 220 ng/mL
[13]
  Change: 28%
[14]
  IC50: 33 nM
Renin [15]
  IC50: 2.6 nM
[16]
  concentration at 0.5 h: 230 ng/mL
Renin [17]
  IC50: > 10000 nM
[18]
  solubility: 13 µg/mL (≈ 18.4 µM)
[19]
  Cmax: 980 ng/mL
[20]
  AUC: 1100 ng·h/mL
[21]
  AUC: 1300 ng·h/mL
[22]
  Cmax: 510 ng/mL

## CC(C)C[C@H](O)[C@H](O)[C@H](CC1CCCCC1)NC(=O)[C@H](Cc1cscn1)NC(=O)[C@H](Cc1ccccc1)CS(=O)(=O)N1CCN(C)CC1 [ZANKIREN]
[23]
  bioavailability: 5.1%
[3]
  Cmax: 2400 ng/mL
[5]
  AUC: 3800 ng·h/mL
[24]
  concentration at 10 min: 280 ng/mL
[10]
  logD: 4.57
[25]
  Cmax: 470 ng/mL
[13]
  Change: 37%
[26]
  Cmax: 940 ng/mL
[16]
  concentration at 0.5 h: 440 ng/mL
[27]
  bioavailability: 23%
[28]
  Cmax: 130 ng/mL
[29]
  bioavailability: 82%
[30]
  AUC: 340 ng·h/mL
[31]
  AUC: 1500 ng·h/mL
[32]
  AUC: 620 ng·h/mL

## CC(C)C[C@H](O)[C@H](O)[C@H](CC1CCCCC1)NC(=O)[C@H](Cc1cscn1)NC(=O)[C@@H](CC(=O)N(C)CCCN(C)C)Cc1ccccc1
[33]
  concentration at 0.5 h: 47 ng/mL
[34]
  concentration at 10 min: 580 ng/mL
[35]
  logD: 2.83
[36]
  concentration at 10 min: 93 ng/mL
[37]
  concentration at 0.5 h: 270 ng/mL
Renin [38]
  IC50: 8.1 nM

## CC(C)C[C@H](O)[C@H](O)[C@H](CC1CCCCC1)NC(=O)[C@H](Cc1cscn1)NC(=O)[C@H](Cc1ccccc1)CS(=O)(=O)C1CCN(C)CC1
[3]
  Cmax: 550 ng/mL
[5]
  AUC: 530 ng·h/mL
[10]
  logD: 3.61
[13]
  Change: 23%
[28]
  Cmax: 72 ng/mL
[30]
  AUC: 110 ng·h/mL
[39]
  bioavailability: 1.8%
Renin [38]
  IC50: 4 nM

Source: ChEMBL document CHEMBL1126595, “Studies directed toward the design of orally active renin inhibitors. 2. Development of the efficacious, bioavailable renin inhibitor (2S)-2-benzyl-3- [[(1-methylpiperazin-4-yl)sulfonyl]propionyl]-3-thiazol-4-yl-L-alanine amide of (2S,3R,4S)-2-amino-1-cyclohexyl-3,4-dihydroxy-6-methylheptane …” (J Med Chem, 1993)
